According to ChEMBL document CHEMBL1139499, “Nucleotides and pronucleotides of 2,2-bis(hydroxymethyl)methylenecyclopropane analogues of purine nucleosides: synthesis and antiviral activity” (J Med Chem, 2005):

Legend:
HFF [1] = test: Cytotoxic concentration against AD169 strain of human cytomegalovirus infected HFF cells of human (by neutral red uptake); assay type: functional
Human betaherpesvirus 5 [2] = test: Effective concentration for antiviral activity against towne strain of human cytomegalovirus in plaque reduction assay; assay type: functional, organism-based
Procedure, shortened: (§1)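 Human CMV (Towne and AD169 strains) grown in HFF cell culture; antiviral effect read by plaque reduction or by cytopathic effect (CPE) inhibition. Cytotoxicity measured in HFF cells. Single experiments unless specified otherwise.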

Daudi = test: Cytotoxic concentration to inhibit replication in daudi cells; assay type: functional; settings: Homo sapiens
Human alphaherpesvirus 1 [3] = test: Effective concentration required to inhibit herpes simplex virus 1 in HFF cells in cytopathic effect (CPE) assay; assay type: functional, organism-based; settings: Human alphaherpesvirus 1, HFF
Procedure, shortened: (§2)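 HSV-1 and HSV-2 assayed in HFF cells by cytopathic effect (CPE) inhibition and by plaque reduction. Cytotoxicity measured in HFF cells. Single experiments unless specified otherwise.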

Human alphaherpesvirus 1 [4] = test: Effective concentration required to inhibit herpes simplex virus 1 in vero cells in plaque reduction assay; assay type: functional, organism-based; settings: Human alphaherpesvirus 1, Vero
Procedure, shortened: (§3)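 HSV-1 and HSV-2 assayed in Vero cells by plaque reduction. Single experiments unless specified otherwise.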

MEF = test: Cytotoxic concentration against murine cytomegalovirus infected MEF cells; assay type: functional; settings: Mus musculus
Hepatitis B virus = test: Effective concentration required to inhibit hepatitis B virus replication in 2.2.15 cells in DNA hybridization assay; assay type: functional, organism-based; settings: HepG2 2.2.15
Procedure, shortened: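 HBV assayed in 2.2.15 cells by DNA hybridization. CC50 values are those from the EBV/H-1 cytotoxicity determination, run in CEM cells. Single experiments unless specified otherwise.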

Human alphaherpesvirus 1 [5] = test: Effective concentration required to inhibit herpes simplex virus 1 in BSC-1 cells in ELISA; assay type: functional, organism-based; settings: Human alphaherpesvirus 1, BSC-1
Procedure, shortened: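 HSV-1 assayed in BSC-1 cells with ELISA read-out; cytotoxicity in these assays determined in KB cells. Single experiments unless specified otherwise.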

HFF [6] = test: Cytotoxic concentration against towne strain of human cytomegalovirus infected HFF cells of human (visual cytotoxicity); assay type: functional; procedure, shortened: as §1
Human gammaherpesvirus 4 [7] = test: Effective concentration required to inhibit Epstein-barr virus replication in H-1 cells in DNA hybridization assay; assay type: functional, organism-based; settings: human gammaherpesvirus 4, H-1
Procedure, shortened: (§4)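 EBV assayed in H-1 cells by DNA hybridization. Cytotoxicity determined separately in CEM cells. Single experiments unless specified otherwise.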

Human betaherpesvirus 5 [8] = test: Effective concentration for antiviral activity against AD169 strain of human cytomegalovirus in plaque reduction assay; assay type: functional, organism-based; procedure, shortened: as §1
[9] = Effective concentration required to inhibit varicella zoster virus replication in HFF cells; assay type: functional, cell-based; settings: Human alphaherpesvirus 3, HFF
Procedure, shortened: (§5)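 VZV assayed in HFF cells by cytopathic effect (CPE) inhibition or by plaque reduction. Single experiments unless specified otherwise.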

Human alphaherpesvirus 2 [10] = test: Effective concentration required to inhibit herpes simplex virus 2 in HFF cells in cytopathic effect (CPE) assay; assay type: functional, organism-based; settings: Human alphaherpesvirus 2, HFF; procedure, shortened: as §2
KB (Homo sapiens) = test: Cytotoxic concentration required to inhibit KB cells
Human alphaherpesvirus 2 [11] = test: Effective concentration required to inhibit herpes simplex virus 2 in vero cells in plaque reduction assay; assay type: functional, organism-based; settings: Human alphaherpesvirus 2, Vero; procedure, shortened: as §3
[12] = Cytotoxic concentration to inhibit replication in H-1 cells (in CEM cells); assay type: functional; settings: Homo sapiens, CCRF-CEM; procedure, shortened: as §4
Human gammaherpesvirus 4 [13] = test: Effective concentration required to inhibit Epstein-barr virus replication in daudi cells in viral capsid immunofluorescence ELISA; assay type: functional, organism-based; settings: human gammaherpesvirus 4, Daudi
HFF [14] = test: Cytotoxic concentration against AD169 strain of human cytomegalovirus infected HFF cells of human (by cytopathic effect inhibition assay); assay type: functional; procedure, shortened: as §1
HFF [15] = test: Cytotoxic concentration against town strain of human cytomegalovirus infected HFF cells of human (visual cytotoxicity); assay type: functional; procedure, shortened: as §1
[16] = Effective concentration required to inhibit varicella zoster virus replication in HFF cells in plaque reduction assay; assay type: functional, cell-based; settings: Human alphaherpesvirus 3, HFF; procedure, shortened: as §5
[17] = Effective concentration required to inhibit varicella zoster virus replication in HFF cells in cytopathic reduction assay; assay type: functional, cell-based; settings: Human alphaherpesvirus 3, HFF; procedure, shortened: as §5
Vero = test: Cytotoxic concentration required to inhibit herpes simplex virus 1 infected vero cells; assay type: functional; settings: Chlorocebus sabaeus
HFF [18] = test: Cytotoxic concentration to inhibit Herpes simplex virus 1 infected HFF cells; assay type: functional; settings: Homo sapiens; procedure, shortened: as §2
HFF [19] = test: Cytotoxic concentration to inhibit Herpes simplex virus 2 infected HFF cells; assay type: functional; settings: Homo sapiens; procedure, shortened: as §2
HFF [20] = test: Cytotoxic concentration against towne strain of human cytomegalovirus infected HFF cells of human (visual cytotoxicity); range=100-200; assay type: functional; procedure, shortened: as §1

| SMILES | CC50 (HFF [1]) [µM] | EC50 (Human betaherpesvirus 5 [2]) [µM] | CC50 (Daudi) [µM] | EC50 (Human alphaherpesvirus 1 [3]) [µM] | EC50 (Human alphaherpesvirus 1 [4]) [µM] | CC50 (MEF) [µM] | EC50 (Hepatitis B virus) [µM] | EC50 (Human alphaherpesvirus 1 [5]) [µM] | CC50 (HFF [6]) [µM] | EC50 (Human gammaherpesvirus 4 [7]) [µM] | EC50 (Human betaherpesvirus 5 [8]) [µM] | EC50 [9] [µM] | EC50 (Human alphaherpesvirus 2 [10]) [µM] | CC50 (KB (Homo sapiens)) [µM] | EC50 (Human alphaherpesvirus 2 [11]) [µM] | CC50 [12] [µM] | EC50 (Human gammaherpesvirus 4 [13]) [µM] | CC50 (HFF [14]) [µM] | other results |
| --- | --- | --- | --- | --- | --- | --- | --- | --- | --- | --- | --- | --- | --- | --- | --- | --- | --- | --- | --- |
| Nc1ncnc2c1ncn2/C=C1/CC1(CO)CO | > 404 | 2.4 | > 202 | > 404 | > 50 | > 404 | > 10 | 50 | > 100 | > 20 | 11.7 | > 404 | > 404 | > 100 | > 50 | > 50 |  |  |  |
| Nc1nc(O)c2ncn(/C=C3\CC34COP(=O)(O)OC4)c2n1 (stereo not given) |  | > 100 | > 150 | > 299 | > 50 |  | > 20 | > 100 | > 100 | > 20 | > 299 | > 299 | > 299 | > 100 | 50 | > 100 | > 150 | > 299 |  |
| COC(=O)C(C)NP(=O)(OCC1(CO)C/C1=C\n1cnc2c(O)nc(N)nc21)Oc1ccccc1 (stereo not given) |  | > 100 | > 198 | > 198 | > 50 |  | > 10 | 70 | > 100 | > 20 | > 198 | > 198 | > 198 | > 100 | > 50 | > 100 | > 99 | > 198 |  |
| Nc1nc(O)c2ncn(/C=C3\CC3(CO)COP(=O)(O)O)c2n1 (stereo not given) |  | > 100 | > 146 | > 291 | > 50 |  | > 20 | > 100 |  | > 20 | > 291 | > 291 | > 291 | > 100 | > 50 | > 100 | > 146 | > 291 | CC50 (HFF [15]): > 100 µM |
| COC(=O)C(C)NP(=O)(OCC1(CO)C/C1=C/n1cnc2c(O)nc(N)nc21)Oc1ccccc1 (stereo not given) | > 198 | 3.6 | > 198 | > 198 | > 50 | > 198 | 4.1 | > 100 | > 100 | 3.4 | 8.1 |  | > 198 | > 100 | > 50 | 35 | > 99 |  | EC50 [16]: 7.3 µM; EC50 [17]: 6.3 µM |
| COC(=O)C(C)NP(=O)(OCC1(CO)C/C1=C\n1cnc2c(N)ncnc21)Oc1ccccc1 (stereo not given) |  | > 100 | > 102 | > 205 | > 30 |  | > 20 | > 100 | > 100 | > 20 | > 205 | > 205 | > 205 | > 100 | > 30 | > 25 | > 102 | > 205 |  |
| Nc1nc(O)c2ncn(/C=C3/CC34COP(=O)(O)OC4)c2n1 (stereo not given) | > 301 | 20 | > 150 | > 301 | 16 | > 301 | 0.8 | 20 | > 100 | > 20 | 6 | > 301 | 242 | > 100 | 22 | > 100 | 0.96 |  | CC50 (Vero): > 100 µM |
| COC(=O)C(C)NP(=O)(OCC1(CO)C/C1=C/n1cnc2c(N)ncnc21)Oc1ccccc1 (stereo not given) | 200 | 3 | > 102 | 21.1 | > 40 |  | 12.8 | 55 | 32 | 3 | 18.4 | > 41 | 22.1 | 3.5 | > 40 | 3.8 | > 102 |  | CC50 (HFF [18]): 200 µM; CC50 (HFF [19]): 200 µM |
| Nc1nc2c(ncn2/C=C2/CC2(CO)CO)c(=O)[nH]1 [FILOCICLOVIR] | > 380 | 0.33 | 74 | > 380 | > 50 | > 380 | > 10 | > 100 |  |  | 0.49 | > 380 | > 380 | > 100 | > 50 | > 50 |  |  | CC50 (HFF [20]): 200 µM |
| Nc1nc2c(ncn2COC(CO)CO)c(=O)[nH]1 [GANCICLOVIR] | > 392 | 2.1 |  |  |  | > 392 |  |  |  | 5 | 1.6 |  |  |  |  |  |  |  | CC50 (HFF [15]): > 100 µM |
